In the library only some 5.1% were active in any assay of this set; here they are far more common.
STAT3 activator – STAT3 signaling activation | activation (% of control), % at 5.6 µM | U3A cells, IL-6 STAT3-luciferase reporter, luminescence; 100% = signal with IL-6 EC80 alone | 0.91% of 190,000 active;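 active = activation above the screen-wide mean of compound activation plus 3 SD, cut at about 130% in these data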;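 also: 0% = background luminescence of wells with medium and substrate only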
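Test system: human U3A cells carrying STAT3-luciferase construct; control set: IL-6-only wells as 100% reference; timing: compound pre-incubation 1 h before IL-6, then 6 h stimulation at 37 °C; also added: IL-6 stimulus at 33 ng/mL final; evaluation: % activation versus median of IL-6-stimulated wells; detection: reporter luminescence signal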
STAT1 inh-1 – STAT1 signaling inhibition. AID 920. NIH 3T3 STAT1-luciferase reporter, IFN-gamma, luminescence. 0.35% of 200,000 active. inhibition, % at 5.5 µM;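 active = inhibition above a set limit, the mean inhibition across all tested compounds plus 3 SD, cut at about 34% in these data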;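 also: 0% = IFN-gamma with DMSO and 100% = IFN-gamma with 300 µM nifuroxazide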
STAT3 blocker – inhibitors of IL-6 induced STAT3 signaling. U3A cells, IL-6 STAT3-luciferase reporter, luminescence; host cell line lacks STAT1. inhibition, % at 5.5 µM. 0.89% of 190,000 active. AID 862;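 active = inhibition above the mean inhibition across all screened compounds plus 3 SD, cut at about 44% in these data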;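 also: 0% = DMSO only wells and 100% = 100 µM nifuroxazide control wells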
APP 5'UTR act – activates APP 5'UTR luciferase reporter; SH-SY5Y APP 5'UTR luciferase reporter, luminescence; zero percent = DMSO vehicle wells; activation, % at 2 µM; 1% of 190,000 active; AID 1276;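 active = activation above a set limit, based on mean plus 3 SD of controls, cut at about 140% in these data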
STAT1 act – activators of IFN-gamma induced STAT1 signaling | activation (% of control), % at 5.5 µM | 2.6% of 200,000 active | AID 932 | NIH 3T3 STAT1-luciferase reporter, luminescence; 100% = IFN-gamma alone, no compound;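 active = activation above the screen-wide mean activation plus 3 SD, cut at about 130% in these data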;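 also: raw ratio to IFN-gamma control signal so 100% means no change and 0% no light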
NF-kB neuron act – raises NF-kB expression in human neuronal cells; NF-kB reporter expression; active compounds read high; fold change at 12.5 µM; 1.6% of 190,000 active; AID 1239; in the data active = fold change above about 3.3
STAT1 inh-2 – STAT1 inhibition, confirmation assay; inhibition, % at 5.5 µM; 55% of 200 active; NIH 3T3 STAT1-luciferase reporter, IFN-gamma, luminescence; AID 1263; shares compounds with STAT1 inh-1;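 active = triplicate mean inhibition exceeding the hit cutoff computed for the primary STAT1 screen, cut at about 35% in these data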;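 also: 0% = DMSO with IFN-gamma and 100% = 300 µM nifuroxazide with IFN-gamma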
NFkB inh – inhibits NF-kappaB, counter-screen to STAT1 inhibitors; shares compounds with STAT1 inh-1; HEK293T NF-kB luciferase reporter, TNF-alpha induced, luminescence; inhibition, % at 5.7 µM; 30% of 200 active; AID 1303;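 active = inhibition above the mean of solvent-only control wells plus 3 SD of those wells, cut at about 15% in these data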;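 also: 0% = DMSO with TNF-alpha and 100% = MG-132 control with TNF-alpha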
STAT3 inh STAT1c – inhibits STAT3, counter-screen to STAT1 inhibitors | shares compounds with STAT1 inh-1 | U3A cells, IL-6 STAT3 luciferase reporter, luminescence; cells lacking STAT1 | inhibition, % at 5.7 µM | 20% of 200 active | AID 1310;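 active = inhibition above the mean of solvent-only control wells plus 3 SD, set per campaign, cut at about 25% in these data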;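 also: 0% = IL-6 plus DMSO and 100% = IL-6 plus nifuroxazide control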
Numbers without * were called inactive; nt = no result given.

SMILES | STAT3 activator | STAT1 inh-1 | STAT3 blocker | APP 5'UTR act | STAT1 act | NF-kB neuron act | STAT1 inh-2 | NFkB inh | STAT3 inh STAT1c
CCOC(=O)C(=CNc1ccc(NC2=NCC(C)S2)cc1)C(=O)OCC (stereo not given) | 90 | 60* | 15 | -33 | 46 | 0.9 | 59* | 38* | 21
COc1ccc2[nH]c(=O)c(-c3nnn(-c4ccccc4)n3)cc2c1 | nt | -20 | nt | 55 | 120 | 1.2 | nt | nt | nt
Cn1cc([N+](=O)[O-])c(C(=O)Nc2cc(Oc3ccccc3)cc([N+](=O)[O-])c2)n1 | 87 | 35* | 18 | -97 | 69 | 0.72 | 40* | 24* | -1
CCN(CC)C(=O)C[n+]1ccc(C(N)=O)cc1 | 99 | 4 | 3 | -17 | 95 | 1.3 | nt | nt | nt
COc1ccccc1-c1cc(C(F)(F)F)nc(S(=O)(=O)CCCC(=O)Nc2cccnc2Cl)n1 | 96 | 43* | 8 | -27 | 59 | 0.97 | 41* | -7 | 4
CCNc1nc(NC(C)(C)C)nc(N2CCCCC2)n1 | 94 | 39* | 13 | 3 | 64 | 1.6 | 24 | -6 | 19
CC(=O)c1c(OC(=O)c2ccccc2Br)ccc2c(C)cc(=O)oc12 | 99 | 4 | 10 | -11 | 96 | 0.88 | nt | nt | nt
CCCn1nnc(NC(=O)c2cccc(OCc3ccccc3)c2)n1 | 93 | 3 | 10 | 4 | 98 | 1 | nt | nt | nt
Cc1nc(NC(=O)COC(=O)CCc2nc3ccccc3s2)c(Cl)cc1Cl | 104 | -1 | -7 | 11 | 101 | 1.1 | nt | nt | nt
COc1ccc(CCNC(=O)Cn2c(=O)n(-c3ccc(F)cc3F)c(=O)c3sccc32)cc1OC | 95 | 40* | 8 | 0 | 61 | 0.88 | 31 | 7 | 12
CCOc1ccc(NC(=O)CN(C)CC(=O)Nc2ccccc2SC)cc1OCC | 112 | -9 | -14 | -12 | 108 | 1.2 | nt | nt | nt
NC(=O)CCn1c2ccccc2c2ccccc21 | 107 | 0 | -1 | 7 | 99 | 1.8 | nt | nt | nt
CCOC(=O)N1CCN(C(=O)c2ccc(Cn3c(=S)[nH]c4cc(OCC)c(OCC)cc4c3=O)cc2)CC1 | 89 | 45* | 22 | 4 | 58 | 0.55 | 61* | 30* | 19
CC(C)CNC(=O)COC(=O)c1c2c(nc3ccccc13)/C(=C/c1cccs1)CC2 | 92 | 38* | 5 | 5 | 65 | 0.98 | 21 | -14 | 10
Cc1sc(-c2ccccn2)nc1OC(=O)c1ccc(F)cc1F | 93 | 74* | 14 | -21 | 30 | 1.2 | 50* | 24* | -11
CCOC(=O)C(=CNc1cc(C)nn1-c1ccc(Cl)cc1)C(=O)OCC | 104 | 59* | 2 | 1 | 46 | 0.64 | 55* | 17* | 1
CCC(/C=C1\Sc2ccc(OC)cc2N1CC)=C\c1sc2ccc(OC)cc2[n+]1CCCS(=O)(=O)[O-] | 74 | 41* | 35 | -4 | 62 | 0.33 | 30 | -6 | 8
O=C(O)c1ccc(N/N=C/c2cc3c(cc2[N+](=O)[O-])OCO3)cc1 | 73 | 36* | 36 | 24 | 65 | 0.9 | 65* | 45* | 15
O=c1cc(CSc2nc3ccccc3c(=O)[nH]2)c2ccc(O)cc2o1 | 100 | 69* | 5 | 22 | 35 | 0.5 | 52* | 14 | 1
C#Cc1ccc([C@H]2C=C(C(=O)OCC=C)O[C@@H](OCC)[C@@H]2CCCO)cc1 | nt | 56* | nt | 9 | 49 | 0.99 | 36* | 2 | -17
O=C(CSc1ccc(-c2ccco2)nn1)NCc1ccccc1 | 96 | -1 | 4 | 19 | 101 | 1 | nt | nt | nt
CC(C)c1nnc(NC(=O)CCS(=O)(=O)c2nc(-c3cccs3)cc(C(F)(F)F)n2)s1 | 96 | 37* | 7 | 28 | 66 | 1.1 | 44* | 15* | 6
Cc1nc2ncccn2c1-c1csc(Nc2ccc(O)cc2)n1 | 77 | 45* | 30 | -13 | 57 | 2.8 | 42* | 9 | 32*
O=C(Nc1ccccc1C(=O)O)c1ccc(Br)c(S(=O)(=O)NCc2ccccc2)c1 | 99 | 51* | 7 | -8 | 52 | 1 | 29 | 5 | 3
COc1cccc(C(=O)Nc2ccc(F)cc2F)c1 | 90 | -23 | 17 | 32 | 122 | 1.9 | nt | nt | nt
SMILES | STAT3 activator | STAT1 inh-1 | STAT3 blocker | APP 5'UTR act | STAT1 act | NF-kB neuron act | STAT1 inh-2 | NFkB inh | STAT3 inh STAT1c
COc1ccc(C(=O)/C=C/Nc2ccc(NC(C)=O)cc2)cc1OC | 89 | -12 | 19 | -9 | 111 | 0.99 | nt | nt | nt
CC(Nc1cccc2ccccc12)C(=O)N/N=C/c1ccc([N+](=O)[O-])cc1 (stereo not given) | 113 | 8 | -11 | 6 | 93 | 0.85 | nt | nt | nt
O=C(OCCN1C(=O)c2cccc3c(N4CCOCC4)ccc(c23)C1=O)c1ccc(Cl)cc1Cl | 106 | -9 | -8 | -94 | 108 | 1.8 | nt | nt | nt
O=C(COC(=O)c1n[nH]c2ccccc12)Nc1cccc(S(=O)(=O)N2CCOCC2)c1 | 95 | 14 | 14 | -3 | 85 | 1 | nt | nt | nt
CCc1ccc(-c2nc(CSCC(=O)NCc3ccco3)c(C)o2)cc1 | 84 | 83* | 28 | -47 | 24 | 0.29 | 75* | 37* | 23
O=c1c2[nH]c3ccccc3c2ncn1CCC1=CCCCC1 | 99 | -20 | 4 | 35 | 118 | 1.3 | nt | nt | nt
O=C(CN1C(=O)COc2ccccc21)N(CCCN1CCOCC1)CC1CC=CCC1 (stereo not given) | 99 | -9 | 8 | 15 | 107 | 1.1 | nt | nt | nt
O=C(C1CCC(CNc2nc(=S)[nH]c3ccccc23)CC1)N1CCN(c2ccc(F)cc2)CC1 (stereo not given) | 97 | 48* | 6 | 2 | 55 | 0.76 | 33 | 6 | 19
COc1ccc(C(C)=O)cc1CSc1nc2ccccc2o1 | 90 | 3 | 15 | 18 | 97 | 1.9 | nt | nt | nt
O=C(O)c1ccccc1C(=O)Nc1ccc(Oc2cccc3ccccc23)cc1 | 81 | 63* | 29 | -59 | 42 | 1.1 | 18 | 23* | -13
Cc1cccc(OCCCN2C(=O)C(=O)c3cc(C)ccc32)c1 | 94 | -5 | 10 | -40 | 102 | 2.6 | nt | nt | nt
